The source made the active and inactive calls. The calls are words filed in the database; no cut-off is given here.
Experiments:
[1] = target: T1, Glutamate NMDA receptor (Rattus norvegicus) (UniProt P35439+Q00959+Q00960+Q00961+Q62645+Q8VHN2+Q9R1M7); assay: N-methyl-D-aspartate glutamate receptor antagonistic ability of 100 uM of compound was assessed from the ability to displace [3H]CPP29,30 from rat cortical membranes.; type: cell membranes; details: Membrane
[2] = target: T1, Glutamate NMDA receptor (Rattus norvegicus); assay: NMDA receptor antagonistic ability of 100 uM of compound was assessed from the ability to displace [3H]CPP29,30 from rat cortical membranes.; type: cell membranes; details: Membrane
Mus musculus [3] = species: Mus musculus; assay: Compound was tested for the maximum dose that protects from NMDA-induced death in mice; Inactive; type: functional
In short: (§1)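 CF-1 mice (22–28 g) got the test agent by retrobulbar iv injection in 0.9% saline (5 mL/kg), then NMDA 25 mg/kg retrobulbar iv 5 or 30 min later. Doses were tested up to 30 mg/kg, scoring protection from lethal seizures.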

Glutamate NMDA receptor [4] = assay: NMDA receptor antagonistic activity was assessed from the ability to displace [3H]CPP29,30 from rat cortical membranes.
In short: (§2)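 Crude synaptic membranes came from Long-Evans male rat forebrain (minus cerebellum and brainstem) and were treated with 0.01% Triton X-100 for 30 min at 37 °C, then washed. Membranes (200–400 µg protein/mL) were incubated with 10 nM [³H]CPP in 50 mM Tris-HCl, pH 7.6, for 15 min at 23 °C, in triplicate, and separated by centrifugation. Nonspecific binding was defined with 1 mM L-glutamate. IC50 came from a nonlinear fit of four or more concentrations.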

Mus musculus [5] = species: Mus musculus; assay: NMDA receptor antagonist activity was measured as ataxia (the inability of the mice to cling to screen platform upon its inversion.); type: functional
In short: (§3)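 CF-1 mice (22–28 g) were dosed retrobulbarly with test agent or vehicle (0.9% saline, 5 mL/kg). Just before the NMDA challenge they were placed on an inverted screen. Ataxia was scored as failure to cling to the platform after inversion, and ED50 values were derived from dose-response data.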

Mus musculus [6] = assay: NMDA receptor antagonist activity of compound was demonstarted in vivo, by the inhibition of NMDA-induced lethality in mouse; type: functional
In short: (§4)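 CF-1 mice (22–28 g) were dosed retrobulbar with test agent or vehicle (0.9% saline, 5 mL/kg), 5 or 30 min before a bolus retrobulbar injection of NMDA (25 mg/kg) in saline into the other eye. The endpoint was prevention of death from seizures. ED50 came from at least three half-log doses with 10 mice per dose.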

Glutamate NMDA receptor [7] = assay: NMDA receptor antagonistic activity was assessed from the ability to displace [3H]CPP29,30 from rat cortical membranes; in short: as §2
Glutamate NMDA receptor [8] = assay: NMDA receptor antagonistic activity was assessed in vitro by the assement of ability to inhibit glutamate-induced accumulation of [Ca2+] in cultured rat cortical neurons.; type: functional
In short: (§5)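 Cortical neurons from E18 Sprague-Dawley rat fetuses were tested 14–16 days after plating. Cells were exposed for 30 min at 37 °C to 100 µM L-glutamate with ⁴⁵Ca²⁺ (2 µCi/mL) in Mg-free HBSS containing 1.4 mM CaCl₂ at pH 7.4, then washed and lysed for counting. Baseline uptake was subtracted. IC50 came from at least four half-log concentrations with six or more replicates each.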

Mus musculus [9] = assay: NMDA antagonist activity was measured as ataxia (the inability of the mice to cling to screen platform upon its inversion.) tested in vivo; type: functional
In short: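 Ataxia was scored in CF-1 mice (22–28 g) on an inverted screen, as failure to cling when the platform was inverted. Scoring was done just before NMDA challenge (25 mg/kg, retrobulbar iv) and after retrobulbar dosing of the test agent in 0.9% saline (5 mL/kg). The result is reported as an ED50.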

Mus musculus [10] = assay: NMDA receptor antagonist activity of compound was demonstarted in vivo by the inhibition of NMDA-induced lethality in mouse tested in vivo; type: functional; in short: as §4
Glutamate NMDA receptor [11] = assay: NMDA receptor antagonistic activity was assessed in vitro by deteriming the ability to inhibit glutamate-induced accumulation of [Ca2+] in cultured rat cortical neurons.; type: functional
In short: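 Rat (Sprague-Dawley, E18) cerebral hemisphere neurons, trypsin-dissociated, plated on poly-L-lysine at 200 000 cells/cm², used on days 14–16. Assay in serum- and Mg-free HBSS with 1.4 mM CaCl₂, pH 7.4, 37 °C. 30-min exposure to 100 µM L-glutamate (final) plus trace ⁴⁵Ca²⁺, with or without test agent. Baseline subtracted. IC50 from ≥4 half-log concentrations, ≥6 replicates each.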

Mus musculus [12] = species: Mus musculus; assay: Compound was tested for the maximum dose that protects from NMDA-induced death; type: functional; in short: as §1
Mus musculus [13] = assay: N-methyl-D-aspartate glutamate receptor antagonist activity of compound was demonstarted by the inhibition of NMDA-induced lethality in mouse;IA means Compound was inactive at 30 mg/kg when examined after 5 or 30 min after iv dosing.; type: functional, organism-based; design: dose 30 mg/kg
In short: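 CF-1 mice (22–28 g) received test agent or vehicle (0.9% saline, 5 mL/kg) by retrobulbar injection 5 min before a bolus retrobulbar NMDA dose of 25 mg/kg in saline, which causes lethal seizures in untreated controls. Protection from death was scored. ED50 came from dose-response curves of at least three half-log doses with 10 mice per dose.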

Mus musculus [14] = assay: N-methyl-D-aspartate glutamate receptor antagonist activity was measured as ataxia (the inability of the mice to cling to screen platform upon its inversion; IA means Compound was inactive at 30 mg/kg when examined after 5 or 30 min after iv dosing; type: functional, organism-based; design: dose 30 mg/kg; in short: as §3
[15] = target: T1, Glutamate NMDA receptor (Rattus norvegicus); assay: N-methyl-D-aspartate glutamate receptorA antagonistic activity was assessed from the ability to inhibit glutamate-induced accumulation of [Ca2+] in cultured rat cortical neurons;IA means Compound was inactive up to 250 uM.; type: functional; in short: as §5
Glutamate NMDA receptor [16] = assay: (§6) N-methyl-D-aspartate glutamate receptor antagonistic activity was assessed from the ability to displace [3H]CPP29,30 from rat cortical membranes.; in short: as §2
Mus musculus [17] = species: Mus musculus; assay: N-methyl-D-aspartate glutamate receptor antagonist activity of compound was demonstarted by the inhibition of NMDA-induced lethality in mouse; type: functional; in short: as §4
Mus musculus [18] = species: Mus musculus; assay: N-methyl-D-aspartate glutamate receptor antagonist activity was measured as ataxia (the inability of the mice to cling to screen platform upon its inversion.); type: functional; in short: as §3
Glutamate NMDA receptor [19] = assay: N-methyl-D-aspartate glutamate receptor antagonistic activity was assessed from the ability to inhibit glutamate-induced accumulation of [Ca2+] in cultured rat cortical neurons.; type: functional; in short: as §5
Glutamate NMDA receptor [20] = assay: as §6; remark: listed apart in the source
Mus musculus [21] = assay: Compound was tested in vivo for the maximum dose that protects from NMDA-induced death in mice; Inactive; type: functional; in short: as §1

With NC(CCc1ccccc1CP(=O)(O)O)C(=O)O (stereo not drawn) the I [1] was 54%.

NC(C(=O)O)c1ccc(CCP(=O)(O)O)cc1 (stereo not drawn) gave an I [2] of 4%.

Work on NC(CCCc1ccccc1CP(=O)(O)O)C(=O)O (stereo not drawn) yielded an I [2] of 46%.

NC(Cc1cccc(CCP(=O)(O)O)c1)C(=O)O (stereo not drawn) was tested, and the I [1] was 19%.

NC(C(=O)O)c1cccc(P(=O)(O)O)c1 (stereo not drawn) gave a Max dose (Mus musculus [3]) of 30 mg/kg and an IC50 (Glutamate NMDA receptor [4]) of 17.4 µM.

In the case of NC(C(=O)O)c1cccc(CCP(=O)(O)O)c1 (stereo not drawn), the I [2] is reported as 35%.

In the case of NC(Cc1cccc(CP(=O)(O)O)c1)C(=O)O (stereo not drawn), the I [2] is reported as 1%.

Compound NC(Cc1ccccc1P(=O)(O)O)C(=O)O (stereo not drawn) has an I [1] of 3%.

NC(C(=O)O)c1ccc(CP(=O)(O)O)cc1 (stereo not drawn) was tested, and the ED50 (Mus musculus [5]) was 19 mg/kg, the ED50 (Mus musculus [6]) was 8 mg/kg and the IC50 (Glutamate NMDA receptor [7]) was 1.01 µM. The IC50 (Glutamate NMDA receptor [8]) was 58 µM.

For NC(Cc1cccc(P(=O)(O)O)c1)C(=O)O (stereo not drawn), the I [1] was 15%.

NC(CCCCCP(=O)(O)O)C(=O)O (stereo not drawn) [AP-7] gave an ED50 (Mus musculus [9]) of 17 mg/kg, an ED50 (Mus musculus [10]) of 56 mg/kg and an IC50 (Glutamate NMDA receptor [4]) of 0.8 µM. For the same compound, the IC50 (Glutamate NMDA receptor [11]) was 46 µM.

NC(C(=O)O)c1ccc(CCCP(=O)(O)O)cc1 (stereo not drawn) was tested, and the I [2] was 20%.

For NC(Cc1ccccc1CCP(=O)(O)O)C(=O)O (stereo not drawn), the Max dose (Mus musculus [12]) was 30 mg/kg, the IA (Mus musculus [13]) was “inactive” and the IA (Mus musculus [14]) was “inactive”. The IA [15] was “inactive” and the IC50 (Glutamate NMDA receptor [16]) was 60.9 µM.

In the case of NC(Cc1ccc(CP(=O)(O)O)cc1)C(=O)O (stereo not drawn), the ED50 (Mus musculus [17]) is reported as 74 mg/kg, the ED50 (Mus musculus [18]) is reported as 74 mg/kg and the IC50 (Glutamate NMDA receptor [19]) is reported as 378 µM. The IC50 (Glutamate NMDA receptor [16]) was 3.3 µM.

O=C(O)C1CN(CCCP(=O)(O)O)CCN1 (stereo not drawn) gave an IC50 (Glutamate NMDA receptor [20]) of 0.08 µM.

NC(C(=O)O)c1cccc(CP(=O)(O)O)c1 (stereo not drawn) was tested, and the Max dose (Mus musculus [21]) was 60 mg/kg and the IC50 (Glutamate NMDA receptor [4]) was 9.3 µM.

NC(Cc1ccc(P(=O)(O)O)cc1)C(=O)O (stereo not drawn) showed an I [2] of 10%.

For NC(C(=O)O)c1ccc(P(=O)(O)O)cc1 (stereo not drawn), the I [2] was 10%.
